# Assay outcomes from PubChem BioAssay.
# Only some compounds are listed: those with a hit (about 1.6% of all), similar ones and a draw of the others.
# UHRF1 MBD2 ctr: blocks human UHRF1 binding to methylated DNA; Q96T88; UHRF1 binding to methylated oligo, TR-FRET; inhibition, % at 4.4 µM; 370,000 compounds, 0.75% hits; in the data active = inhibition above about 21%;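 also: UHRF1 SRA domain binding a hemimethylated CpG hairpin DNA probe; 0% = median of test compound wells and 100% = reference inhibitor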
# LEDGF integ inh: blocks HIV-1 LEDGF/p75-dependent DNA integration; TR-FRET IN-LEDGF/p75 DNA integration, Eu/Cy5; 370,000 compounds, 0.64% hits; inhibition, % at 3.7 µM;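 active = inhibition above the screen-wide mean plus 3 SD, cut at about 13% in these data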;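 also: signal is the Cy5 over europium emission ratio at 671 and 618 nm; 0% = plate median of compound wells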
# TDP2 absorb: blocks human TDP2 phosphodiesterase activity; O95551; recombinant TDP2, T5PNP hydrolysis, p-nitrophenol absorbance 415 nm; inhibition, % at 12.8 µM; 370,000 compounds, 0.34% hits; AID 720702;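 active = inhibition above the mean of all tested compounds plus 3 SD, set per campaign, cut at about 25% in these data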;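 also: 0% = DMSO with enzyme and 100% = buffer with substrate but no TDP2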
#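 Test system: human TDP2 enzyme; Input: 120 nM TDP2 per well; Buffer or medium: Mg2+-containing Tris-HCl buffer, pH 7.5; Reagent: 5 mM T5PNP; Dosing: 12.8 µM single point, 1% DMSO; Incubation: reaction 2 h, 37 °C; Detection: p-Nitrophenol epi absorbance; Read-out: % inhibition relative to enzyme-containing and enzyme-free wells; Replicates: single well per compound.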
# MBD2 inh: MBD2-methylated oligo binding inhibition. Q9UBB5. TR-FRET, MBD2 binding to methylated oligonucleotide. inhibition, % at 4.4 µM. 370,000 compounds, 0.31% hits. AID 686964; in the data active = inhibition above about 13%
# Target sequence (Q9UBB5 whole entry, looked up): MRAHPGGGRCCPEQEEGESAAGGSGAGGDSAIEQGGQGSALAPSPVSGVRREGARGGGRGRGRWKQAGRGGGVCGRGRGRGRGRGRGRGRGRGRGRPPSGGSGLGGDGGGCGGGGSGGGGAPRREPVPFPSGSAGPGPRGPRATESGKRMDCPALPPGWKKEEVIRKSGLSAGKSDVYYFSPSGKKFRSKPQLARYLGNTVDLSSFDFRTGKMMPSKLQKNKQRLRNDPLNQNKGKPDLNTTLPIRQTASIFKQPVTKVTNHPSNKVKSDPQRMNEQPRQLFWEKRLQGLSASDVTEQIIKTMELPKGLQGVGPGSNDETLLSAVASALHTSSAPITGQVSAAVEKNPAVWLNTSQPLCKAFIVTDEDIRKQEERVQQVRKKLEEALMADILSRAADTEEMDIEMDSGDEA
# * hit, by the source's call.
SMILES,UHRF1 MBD2 ctr,LEDGF integ inh,TDP2 absorb,MBD2 inh
O=C(O)c1cccc(-n2cccc2/C=C2\NC(=O)N(Cc3ccc(F)cc3)C2=O)c1,9,2,5,1
CCCCCN(C(=O)Cc1c(C)n(CCCCC)c2ccccc12)c1ccc(Oc2cccnc2)c(C)c1,-2,1,0,3
COc1ccc2[nH]c3c(C)c4ccncc4c(C)c3c2c1,36*,4,12,33*
C#CCN(C[C@@H]1[C@@H](OC(=O)NCc2ccc(OC)c(OC)c2)[C@@H](OC(=O)NCc2ccc(OC)c(OC)c2)CN(C(=O)OC(C)C)N1C(=O)OC(C)C)S(=O)(=O)c1ccc(C)cc1,-4,52*,-1,-1
CC1(C)CC[C@]2(C(=O)O[C@@H]3OC(CO)[C@@H](O)[C@H](O)[C@H]3O)CC[C@]3(C)C(=CCC4[C@@]5(C)CC[C@H](O[C@@H]6OC(C(=O)O)[C@@H](O)[C@H](O)[C@H]6O)C(C)(C)C5CC[C@]43C)[C@@H]2C1 (some centres not stated),1,16*,-1,0
Cc1cc(Cl)ccc1OCC(=O)OCC(=O)NCCNC(=O)COC(=O)COc1ccc(Cl)cc1C,-1,20*,-3,-5
O=C(COc1cccc(NC(=O)c2ccccc2)c1)c1ccccc1,27*,5,-8,8
CCOC(=O)c1c(C)n(O)c2ccc(Cl)cc2c1=O,25*,-2,4,7
COc1ccccc1-c1c(C)nn2c(N3CCN(c4ccccc4OC)CC3)cc(C)nc12,26*,-3,7,1
C=CCSC1=N/C(=C\c2sccc2C)C(=O)S1,-1,0,4,-1
Cc1nc2cc(C(=O)N3CCN(C(=O)C(Cl)Cl)CC3)ccc2n1C1CCCC1,1,-5,-1,-4
Cc1c(COC(=O)NC(C)C)c(COC(=O)NC(C)C)c2n1CS(=O)(=O)C2,26*,-5,4,4
COc1ccc(Cc2c(C(C)(C)C)nc3ccc(C)cn23)c(C)c1,24*,3,3,9
COC(=O)[C@]12C[C@H](CC(=O)NCC34CC5CC(CC(C5)C3)C4)C(=O)N(CCc3ccc(OC)c(OC)c3)C1=C[C@H](C(C)(C)C)O[C@@H]2C,1,0,-7,-1
CC(C)(C)c1ccc(S(=O)(=O)N2CCCC2C(=O)N2CCN(c3ccccc3)CC2)cc1 (configuration not stated),4,-5,-13,0
COc1cccc(CC(NC(C)=O)C(=O)NC2CCN(c3c(Cc4ccccc4)c(C)nc4ncnn34)CC2)c1 (configuration not stated),26*,0,7,7
O=C(Nc1ccccc1)c1ccc(COc2ccccc2)cc1,-2,-5,2,0
O=C(Nc1ccc(Oc2ccccc2)cc1)C1CCCN1S(=O)(=O)c1cccc2cccnc12 (configuration not stated),-4,0,5,-6
CCOC(=O)c1cc(-c2ccccc2)sc1NC(=O)CN1C(=O)NC(CC)(c2ccc(F)cc2)C1=O (configuration not stated),24*,-1,4,3
COc1cccc(N(CC(=O)NC2CCCC2)C(=O)CCC(=O)Nc2nccs2)c1,1,-5,-4,4
Cn1ccc2ccc(-c3ccc4c(c3)[C@]3(CCC[C@@H](OCc5ccccc5)[C@@H]3NC(=O)CCc3ccccc3)C(=O)N4Cc3ccccc3)cc21,-1,-2,10,-2
COC/C=C/C1=CC2=CC(=O)C(C)(OC(=O)C3CCCC3)C(=O)C2=CO1 (configuration not stated),29*,64*,0,5
CCN(C[C@H]1N[C@@](C)(C(=O)OC)[C@H]2C(=O)N(C)C(=O)[C@@H]12)S(=O)(=O)c1ccc(C(F)(F)F)cc1,22*,8,-13,5
COCC(=O)N1CCC(Oc2ccc(C(=O)NCc3cnc(C)cn3)cc2)CC1,2,-1,3,0
Cc1ccccc1C(=O)N1CCN(c2ccc(NC(=O)c3cccc(OC(C)C)c3)cc2)CC1,5,-3,-15,-2
SMILES,UHRF1 MBD2 ctr,LEDGF integ inh,TDP2 absorb,MBD2 inh
COc1ccc(NC(=S)NN2CCN(C)CC2)cc1OC,22*,3,-4,-1
COC(=O)CN(Cc1cn(Cc2ccccc2)nn1)S(=O)(=O)c1ccccc1Br,0,2,2,2
O=C(Cn1nnc2ccccc2c1=O)NCCc1ccc(Cl)cc1Cl,28*,0,5,0
Cc1nn(C)c(C)c1N1C(=O)c2cccc3c(Br)ccc(c23)C1=O,22*,-2,4,0
COC(=O)C1CN(Cc2cn(Cc3ccc(OC)cc3)nn2)CCS(=O)(=O)N1Cc1ccc(F)cc1 (configuration not stated),-1,-2,3,-8
O=C(Nc1ccc(Cl)cc1Cl)OC1CCC12CCC(c1ccccc1)CC2 (configuration not stated),5,2,1,3
CCOc1ccc(-n2c(SCC(=O)Nc3cccc4ccccc34)nnc2-c2cccs2)cc1,3,-1,-9,4
Fc1ccc(Nc2nc(-c3ccncc3)cs2)cc1,28*,12,0,5
O=C(Cc1ccccc1)N/N=C/c1cc(Br)cc(Cl)c1O,58*,-6,-5,1
CCOC(=O)Cc1nc(N2CCN(Cc3cccc4c3OCO4)CC2)c2c(C)c(C(=O)OCC)sc2n1,0,2,13,-2
O=C(CSc1nc2ncccc2[nH]1)N1CCOCC1,0,2,7,3
Cc1c(C(Nc2ccccn2)c2ccccc2)c(=O)n(-c2ccccc2)n1C (configuration not stated),22*,-1,9,8
Fc1ccccc1CNc1ccc(Cl)c(Cl)c1,25*,-3,-5,1
COc1cc(NC(=O)c2noc3c2CCC3)c(OC)cc1Cl,28*,7,-4,0
O=C(Cn1cc(COc2c(Br)cc(F)cc2Br)nn1)c1ccc(O)cc1,21*,3,-7,13
CCOC(=O)[C@]12CCCC=C1N(CCCOC)C(=O)[C@@H]2CC(=O)NCC12CC3CC(CC(C3)C1)C2,-2,3,0,-5
COc1cccc2c1C(=O)c1c(O)c3c(c(O)c1C2=O)C[C@@](O)(C(=O)CO)C[C@@H]3O[C@H]1C[C@H](N)[C@H](O)[C@H](C)O1,94*,13,6,110*
CN(C)S(=O)(=O)N1CCN(CC(=O)Nc2ccc(Br)cc2)CC1,22*,-6,-8,5
COc1ccccc1NC(=S)NC(=O)c1c(-c2ccccc2Cl)noc1C,24*,0,-14,2
CN1CCN(CCCNc2nc3ccccc3c3nc(-c4ccccc4)nn23)CC1,6,-3,1,3
CC(C)OC(=O)c1cccnc1N1CCN(c2ccc(F)cc2)CC1,23*,2,-5,8
Cc1cc(/C=C2\SC(=O)NC2=O)c(C)n1-c1ccc(N2CCOCC2)cc1,-1,-2,-4,-2
CCOc1ccc(-n2c(C)cc(C(=O)NS(=O)(=O)c3ccc(C)cc3)c2C)cc1,52*,-2,-1,2
Cc1[nH]n(-c2cccc(Cl)c2)c(=O)c1-c1ccccc1,39*,-1,-10,-3
COc1cc(-n2nc(C)c3c2OC(N)=C(C#N)C3c2ccccc2)c(Cl)c(Br)c1O (configuration not stated),-10,6,48*,-11
COC(=O)CC1=NN(c2nc3ccccc3s2)C(=O)/C1=C/N(C)C,79*,5,-10,-2
